Results reported in ChEMBL document CHEMBL4229342, “Synthesis of novel proxyphylline derivatives with dual Anti-Candida albicans and anticancer activity” (Eur J Med Chem, 2018).
pEC50, pIC50: −log10 of the molar value. In brackets after ≈: the same amount, converted by molar mass.

Key:
[1] = tested on: Candida albicans; assay: Antifungal activity against Candida albicans ATCC 90028 assessed as reduction in cell viability at 1022.5 to 0.06 uM after 48 hrs in presence of ergosterol by XTT assay; type: functional; conditions: ATCC 90028, 48 h
[2] = tested on: Candida albicans; assay: Growth inhibition of Candida albicans ATCC 90028 at 0.625 ug/ml incubated for 18 hrs at 35 degC by broth microdilution method relative to control; type: functional; conditions: ATCC 90028, 18 h, read-out: GI
[3] = tested on: Candida albicans; assay: Growth inhibition of Candida albicans ATCC 90028 at 0.625 ug/ml incubated for 48 hrs at 35 degC by broth microdilution method relative to control; type: functional; conditions: ATCC 90028, 48 h, read-out: GI
[4] = tested on: Candida albicans; assay: Antifungal activity against Candida albicans ATCC 90028 assessed as reduction in cell viability at 0.1 uM after 48 hrs in presence of ergosterol by XTT assay; type: functional
[5] = tested on: Candida albicans; assay: Antifungal activity against Candida albicans ATCC 90028 assessed as reduction in cell viability at 0.3 uM after 48 hrs in absence of ergosterol by XTT assay; type: functional
[6] = tested on: Candida albicans; assay: Antifungal activity against Candida albicans ATCC 90028 assessed as reduction in cell viability after 48 hrs in absence of ergosterol by XTT assay; type: functional; conditions: ATCC 90028, 48 h
[7] = tested on: Candida albicans; assay: Growth inhibition of Candida albicans ATCC 90028 at 0.25 ug/ml incubated for 18 hrs at 35 degC by broth microdilution method relative to control; type: functional; conditions: ATCC 90028, 18 h, read-out: GI
[8] = tested on: Candida albicans; assay: Growth inhibition of Candida albicans ATCC 90028 at 8 ug/ml incubated for 4 hrs at 35 degC by broth microdilution method relative to control; type: functional; conditions: ATCC 90028, 4 h, read-out: GI
[9] = tested on: Candida albicans; assay: Growth inhibition of Candida albicans ATCC 90028 at 0.5 ug/ml incubated for 18 hrs at 35 degC by broth microdilution method relative to control; type: functional; conditions: ATCC 90028, 18 h, read-out: GI
[10] = tested on: CCRF-CEM; assay: Antiproliferative activity against human CCRF-CEM cells assessed as cell viability at 200 uM after 72 hrs by MTT assay; type: functional; conditions: read-out: Activity
Summary of the method: (§1)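 MTT viability assay in CCRF-CEM and MCF-7 cells after 72 h exposure at 25, 50, 100 and 200 µM. Results are relative to control cells without inhibitor in 0.5% DMSO. Done in triplicate; values are means ± SD of three independent experiments.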

[11] = tested on: Candida albicans; assay: Growth inhibition of Candida albicans ATCC 90028 at 0.25 ug/ml incubated for 4 hrs at 35 degC by broth microdilution method relative to control; type: functional; conditions: ATCC 90028, 4 h, read-out: GI
[12] = tested on: Candida albicans; assay: Growth inhibition of Candida albicans ATCC 90028 at 16 ug/ml incubated for 48 hrs at 35 degC by broth microdilution method relative to control; type: functional; conditions: ATCC 90028, 48 h, read-out: GI
[13] = tested on: CCRF-CEM; assay: Antiproliferative activity against human CCRF-CEM cells assessed as cell viability at 100 uM after 72 hrs by MTT assay; type: functional; conditions: read-out: Activity; summary of the method: as §1
[14] = tested on: Candida albicans; assay: Growth inhibition of Candida albicans ATCC 90028 at 8 ug/ml incubated for 18 hrs at 35 degC by broth microdilution method relative to control; type: functional; conditions: ATCC 90028, 18 h, read-out: GI
[15] = tested on: Candida albicans; assay: Growth inhibition of Candida albicans ATCC 90028 at 0.0625 ug/ml incubated for 4 hrs at 35 degC by broth microdilution method relative to control; type: functional; conditions: ATCC 90028, 4 h, read-out: GI
[16] = tested on: MCF7; assay: Antiproliferative activity against human MCF7 cells assessed as cell viability at 25 uM after 72 hrs by MTT assay; type: functional; conditions: MCF7, 72 h, read-out: Activity; summary of the method: as §1
[17] = tested on: Candida albicans; assay: Growth inhibition of Candida albicans ATCC 90028 at 1 ug/ml incubated for 18 hrs at 35 degC by broth microdilution method relative to control; type: functional; conditions: ATCC 90028, 18 h, read-out: GI
[18] = tested on: MCF7; assay: Antiproliferative activity against human MCF7 cells assessed as cell viability at 100 uM after 72 hrs by MTT assay; type: functional; conditions: MCF7, 72 h, read-out: Activity; summary of the method: as §1
[19] = tested on: MCF7; assay: Antiproliferative activity against human MCF7 cells assessed as cell viability at 50 uM after 72 hrs by MTT assay; type: functional; conditions: MCF7, 72 h, read-out: Activity; summary of the method: as §1
[20] = tested on: Candida albicans; assay: Fungicidal activity against Candida albicans ATCC 90028 assessed as drug level causing 3 fold reduction in bacterial count after 48 hrs at 35 degC; type: functional; conditions: ATCC 90028, 48 h
[21] = tested on: Candida albicans; assay: Growth inhibition of Candida albicans ATCC 90028 at 0.0625 ug/ml incubated for 18 hrs at 35 degC by broth microdilution method relative to control; type: functional; conditions: ATCC 90028, 18 h, read-out: GI
[22] = tested on: Candida albicans; assay: Growth inhibition of Candida albicans ATCC 90028 at 1 ug/ml incubated for 4 hrs at 35 degC by broth microdilution method relative to control; type: functional; conditions: ATCC 90028, 4 h, read-out: GI
[23] = tested on: Candida albicans; assay: Growth inhibition of Candida albicans ATCC 90028 at 0.5 ug/ml incubated for 4 hrs at 35 degC by broth microdilution method relative to control; type: functional; conditions: ATCC 90028, 4 h, read-out: GI
[24] = tested on: Candida albicans; assay: Growth inhibition of Candida albicans ATCC 90028 at 8 ug/ml incubated for 48 hrs at 35 degC by broth microdilution method relative to control; type: functional; conditions: ATCC 90028, 48 h, read-out: GI
[25] = tested on: Candida albicans; assay: Growth inhibition of Candida albicans ATCC 90028 at 0.125 ug/ml incubated for 18 hrs at 35 degC by broth microdilution method relative to control; type: functional; conditions: ATCC 90028, 18 h, read-out: GI
[26] = tested on: Candida albicans; assay: Growth inhibition of Candida albicans ATCC 90028 at 2 ug/ml incubated for 18 hrs at 35 degC by broth microdilution method relative to control; type: functional; conditions: ATCC 90028, 18 h, read-out: GI
[27] = tested on: Vero; assay: Cytotoxicity in African green monkey Vero cells up to 64 ug/ml incubated for 3 to 18 hrs by XTT assay; type: cell-based; conditions: chlorocebus sabaeus
[28] = tested on: Candida albicans; assay: Growth inhibition of Candida albicans ATCC 90028 at 0.125 ug/ml incubated for 4 hrs at 35 degC by broth microdilution method relative to control; type: functional; conditions: ATCC 90028, 4 h, read-out: GI
[29] = tested on: Vero; assay: Cytotoxicity in African green monkey Vero cells incubated for 18 hrs by XTT assay; type: cell-based; conditions: Chlorocebus sabaeus
[30] = tested on: CCRF-CEM; assay: Antiproliferative activity against human CCRF-CEM cells assessed as cell viability at 50 uM after 72 hrs by MTT assay; type: functional; conditions: read-out: Activity; summary of the method: as §1
[31] = tested on: MCF7; assay: Antiproliferative activity against human MCF7 cells assessed as cell viability at 200 uM after 72 hrs by MTT assay; type: functional; conditions: MCF7, 72 h, read-out: Activity; summary of the method: as §1
[32] = tested on: Candida albicans; assay: Growth inhibition of Candida albicans ATCC 90028 at 16 ug/ml incubated for 18 hrs at 35 degC by broth microdilution method relative to control; type: functional; conditions: ATCC 90028, 18 h, read-out: GI
[33] = tested on: Candida albicans; assay: Growth inhibition of Candida albicans ATCC 90028 at 2 ug/ml incubated for 4 hrs at 35 degC by broth microdilution method relative to control; type: functional; conditions: ATCC 90028, 4 h, read-out: GI
[34] = tested on: Candida albicans; assay: Fungicidal activity against Candida albicans ATCC 90028 assessed as log reduction in cell viability at 16 ug/ml after 48 hrs at 35 degC; type: functional
Summary of the method: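 MFC assay on C. albicans ATCC 90028 following M27-A3, at the molar equivalent of 16 µg/mL. CFU of treated cells were compared with CFU of the untreated inoculum. Activity is given as lg R = lg CFU/mL control − lg CFU/mL treated, and lg R ≥3 was defined as fungicidal. Values are means of two independent experiments.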

[35] = tested on: CCRF-CEM; assay: Antiproliferative activity against human CCRF-CEM cells after 72 hrs by MTT assay; type: functional, cell-based
Summary of the method: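 EC50 was derived from a repeat 72 h MTT assay in CCRF-CEM or MCF-7 cells. It is the concentration killing 50% of tumour cells compared with control cells incubated without inhibitor in 0.5% DMSO.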

[36] = tested on: CCRF-CEM; assay: Antiproliferative activity against human CCRF-CEM cells assessed as cell viability at 25 uM after 72 hrs by MTT assay; type: functional; conditions: read-out: Activity; summary of the method: as §1
[37] = tested on: Candida albicans; assay: Growth inhibition of Candida albicans ATCC 90028 at 4 ug/ml incubated for 18 hrs at 35 degC by broth microdilution method relative to control; type: functional; conditions: ATCC 90028, 18 h, read-out: GI
[38] = tested on: Candida albicans; assay: Growth inhibition of Candida albicans ATCC 90028 at 0.0313 ug/ml incubated for 4 hrs at 35 degC by broth microdilution method relative to control; type: functional; conditions: ATCC 90028, 4 h, read-out: GI
[39] = tested on: Candida albicans; assay: Growth inhibition of Candida albicans ATCC 90028 at 0.0313 ug/ml incubated for 18 hrs at 35 degC by broth microdilution method relative to control; type: functional; conditions: ATCC 90028, 18 h, read-out: GI

Row | Compound | inhibition of growth at 0.25 µg/mL [7] [%] | inhibition of growth at 8 µg/mL [8] [%] | inhibition of growth at 0.5 µg/mL [9] [%] | viability at 200 µM [10] [%] | inhibition of growth at 0.25 µg/mL [11] [%] | inhibition of growth at 16 µg/mL [12] [%] | viability at 100 µM [13] [%] | inhibition of growth at 8 µg/mL [14] [%] | inhibition of growth at 0.0625 µg/mL [15] [%] | viability at 25 µM [16] [%] | inhibition of growth at 1 µg/mL [17] [%] | viability at 100 µM [18] [%] | viability at 50 µM [19] [%] | MFC [20] [µM] | inhibition of growth at 0.0625 µg/mL [21] [%] | inhibition of growth at 1 µg/mL [22] [%] | inhibition of growth at 0.5 µg/mL [23] [%] | inhibition of growth at 8 µg/mL [24] [%] | inhibition of growth at 0.125 µg/mL [25] [%] | inhibition of growth at 2 µg/mL [26] [%] | further results
1 | C[C@@H]1[C@H](O)[C@@H](C)/C=C/C=C/C=C/C=C/C=C/C=C/C=C/[C@H](O[C@@H]2O[C@H](C)[C@@H](O)[C@H](N)[C@@H]2O)C[C@@H]2O[C@](O)(C[C@@H](O)C[C@@H](O)[C@H](O)CC[C@@H](O)C[C@@H](O)CC(=O)O[C@H]1C)C[C@H](O)[C@H]2C(=O)O [AMPHOTERICIN B] |  |  |  |  |  |  |  |  |  |  |  |  |  |  |  |  |  |  |  |  | MIC [1]: 0.1 µM; inhibition of growth at 0.625 µg/mL [2]: 100%; inhibition of growth at 0.625 µg/mL [3]: 100%; Activity [4]: 78.5%; Activity [5]: 95.5%; MIC [6]: 0.3 µM (≈ 0.277 µg/mL)
2 | CC(Cn1cnc2c1c(=O)n(C)c(=O)n2C)OCc1cn(CCCn2cnc3c(Br)c(Br)c(Br)c(Br)c32)nn1 (centres undefined) | 100 | 99 | 99.6 | 0 | 99.6 | 100 | 0 | 99.9 | 99.3 | 74.5 | 100 | 2 | 29.7 | 36 (≈ 28.6 µg/mL) | 99.7 | 99.2 | 99 | 99.2 | 100 | 100 | Activity [27]: Non-Toxic; inhibition of growth at 0.125 µg/mL [28]: 99.6%; pIC50 [29]: ≤ 3.55; viability at 50 µM [30]: 0%; viability at 200 µM [31]: 4.1%; inhibition of growth at 16 µg/mL [32]: 99.9%; inhibition of growth at 2 µg/mL [33]: 99.2%; log(activity) [34]: 8; pEC50 [35]: 5.20; viability at 25 µM [36]: 0%; inhibition of growth at 4 µg/mL [37]: 99.9%
3 | CC(Cn1cnc2c1c(=O)n(C)c(=O)n2C)OC(=O)N1c2ccccc2C=Cc2ccccc21 (centres undefined) | 100 | 99.2 | 99.7 | 23.4 | 99.2 | 100 | 23.9 | 99.8 | 99.3 | 93.4 | 100 | 82.5 | 98.8 | 35 (≈ 16 µg/mL) | 99.9 | 99.3 | 99.2 | 99.2 | 100 | 99.8 | inhibition of growth at 0.0313 µg/mL [38]: 99.1%; Activity [27]: Non-Toxic; inhibition of growth at 0.125 µg/mL [28]: 99.7%; pIC50 [29]: ≤ 3.55; inhibition of growth at 0.0313 µg/mL [39]: 99.8%; viability at 50 µM [30]: 39.3%; viability at 200 µM [31]: 76.5%; inhibition of growth at 16 µg/mL [32]: 100%; inhibition of growth at 2 µg/mL [33]: 99.4%; log(activity) [34]: 8; viability at 25 µM [36]: 52.4%; inhibition of growth at 4 µg/mL [37]: 100%
